# Most compounds without a hit are left out; they make up all but 2.3% or so of the library.
# HIV Env fusion – HIV envelope-mediated fusion inhibition; HeLa-JRFL Env/CEM21 cell fusion, luciferase; inhibition, % at 12.3 µM; hit rate 1.1% among 360,000; AID 651610;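 active means mean replicate inhibition score of at least 50 and every replicate individually at or above 50; inconclusive means only one of the two criteria met; inactive means mean below 50 and not all replicates reaching 50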;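 further: 0% = plate neutral controls and 100% = maraviroc near 300 nM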
# PAX8 reporter – inhibitors of PAX8 transcriptional activity in RMG-I cells. inhibition, % at 12.6 µM. AID 652154. RMG-I TPO-luciferase reporter, SteadyGlo, 24 h. hit rate 1.2% among 360,000;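 active means mean replicate inhibition at least 60% with every replicate also reaching 60%; inconclusive means only one of the two criteria is met; inactive means mean below 60% and not all replicates reaching 60%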;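 further: luciferase light reporting Pax8 driven TPO promoter activity; plate controls were median of neutral control wells for no effect and mitoxantrone controls for full effect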
# F508del corr – CFTR F508del correction in bronchial cells; hit rate 0.36% among 350,000; CFBE cells, YFP halide quenching; stimulated with forskolin plus potentiator P3; % fluorescence drop versus neutral controls; activity (quench increase), % at 7.58 µM;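 active means mean added fluorescence quench of at least 8% versus neutral control, with both replicates also reaching 8%; inconclusive means only one of the mean or replicate conditions met; inactive means mean below 8% and not both replicates reaching 8%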;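 further: cells transiently co-express mutant CFTR-F508del with the halide-sensitive YFP; corrector assay measuring rescue of mutant channel to the surface after 24 h compound exposure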
# FN deposit inh – fibronectin deposition inhibition; AH1F fibroblasts, Alexa488-fibronectin deposition fluorescence, overnight; inhibition, % at 12.6 µM; hit rate 0.086% among 350,000;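 active means mean inhibition across replicates of 30% or more, regardless of how many single replicates reach that level; inconclusive means mean under 30% yet at least half of replicates reach 30%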;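 further: positive control wells lacked labelled fibronectin entirely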
#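 test system = AH1F fibroblasts assembling fluorescent fibronectin matrix | quantity = 10000 AH1F cells per well | buffer or medium = DMEM plus 2% serum, read in PBS | doses = single dose, pinned | incubation = 1 h cell attachment, overnight exposure to compound and label | detection = fluorescence at 485 nm excitation, 525 nm emission | read-out basis = inhibition from reduced deposited-fibronectin fluorescence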
# PGC1a acetyl inh – modulators of PGC1a acetylation; inhibition, % at 15.6 µM; hit rate 0.17% among 350,000; U2OS PGC1a acetylation, AlphaScreen anti-acetyl-lysine; with virally co-expressed GCN5 acetyltransferase;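 active means every replicate shows inhibition of at least 40%; inconclusive means mean inhibition at least 40% but some replicate below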;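 further: 0% = neutral control wells and 100% = positive control wells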
# EWS-Fli inh – blocks EWS/Fli oncoprotein-driven transcription; A673 NR0B1-luciferase reporter, viability-normalised; inhibition, % at 12.6 µM; hit rate 0.67% among 350,000;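 active means mean inhibition of at least 50% after viability correction, with every replicate also passing that limit; inconclusive means mean reaches 50% but only one of two replicates passes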;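 further: firefly luciferase signal divided by Alamar Blue viability fluorescence both relative to DMSO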
# * hit, by the source's call; ? = inconclusive; / = not tested or not shown; [ ] = dose if it differs, or a comment.
SMILES,HIV Env fusion,PAX8 reporter,F508del corr,FN deposit inh,PGC1a acetyl inh,EWS-Fli inh
CCOC(=O)[C@]12CCC=C1N(Cc1ccccc1)C(=O)[C@H](CC(=O)N1CCN(C(=O)c3ccco3)CC1)C2,17,45,1,/,/,-1
C[C@H](CO)N1C[C@H](C)[C@@H](CN(C)Cc2ccc(C(F)(F)F)cc2)Oc2ccc(NC(=O)CCCCCC(=O)Nc3ccccc3N)cc2CC1=O,-30[16.7 µM],-11,0,-16,4,42
Fc1ccc(-c2csc3ncnc(N4CCc5ccccc5C4)c23)cc1,/,70*,0,-5,/,8
C[C@H](O)C#Cc1cnc2c(c1)C(=O)N([C@H](C)CO)C[C@H](C)[C@@H](CN(C)CC1CCCCC1)O2,-20[16.7 µM],/,0,-33,7,-2
CCC(=O)Nc1ccc2c(c1)OC[C@@H](C)N(Cc1ccncc1)C[C@H](C)[C@H](OC)CN(C)C2=O,1[16.7 µM],8,1,-2,2,-4
CN(C)S(=O)(=O)N1CCN(CC(O)COc2ccc3cc(Br)ccc3c2)CC1 (stereo unspecified),/,/,/,/,-8,/
CSCCC(NC(=O)c1ccccc1Br)C(=O)NC(C)CCc1ccccc1 (stereo unspecified),64*,10,1,/,8,/
Cc1cccc(S(=O)(=O)N2CCCCN3[C@@H](CO)[C@H](c4ccc(C#CC5CC5)cc4)[C@@H]3C2)c1,/,-2,0,/,-8,9
C[C@H](CO)N1C[C@H](C)[C@H](CN(C)C(=O)c2ccncc2)OCCCC[C@H](C)Oc2ccc(NS(=O)(=O)c3ccc(F)cc3)cc2C1=O,6[16.7 µM],18,0,-3,-1,7
CC(C)(C)CC(C)(C)NC(=S)Nc1ccc2nc(-c3ccccn3)c(-c3ccccn3)nc2c1,58*,24,/,-1,-5,/
O=C1C2C=C(I)[C@H](C[C@@H]2OCCCCCCO)[C@@]12CO2,10[16.7 µM],1,0,/,3,1
COC1=C(C)C(=O)C2=C(C1=O)C1C3CC4=C(C(=O)C(OC)=C(C)C4=O)C(CNC(=O)C(C)=O)N3C(C#N)C(C2)N1C (stereo unspecified),64*,106*,3,-4,42,32
C[C@H](CO)N1C[C@H](C)[C@H](CN(C)Cc2ccc(Cl)c(Cl)c2)Oc2ccc(N(C)C)cc2CC1=O,-3[16.7 µM],13,-3,-32,10,6
O=S(=O)(c1ccccc1)c1nc(-c2ccco2)oc1NCCN1CCOCC1,/,/,0,/,1,-4
FC(F)(F)c1cnc(N2CCCN(C(=S)Nc3ccccc3)CC2)c(Cl)c1,87*,-2,0,-13,3,16
COC(=O)C1CCCCN1C(=O)c1cc(COc2cccc3cnccc23)on1 (stereo unspecified),64*,28,0,-1,/,22
Cc1ccc(C(C)C)c(OCC(=O)Nc2ccc3c(c2)nc(CCN2CCCCC2)n3C)c1,17,83*,4,7,/,?
Cc1ccc(Nc2cc(C)nc(NCc3ccccc3)n2)cc1,151*,19,-25,10,/,-7
O=C1[C@H](Cc2ccccc2)NCCCC[C@H](c2ccc(Cl)cc2)N1Cc1ccc(Cl)cc1,66*,20,0,-6,-1,-2
COc1ccc(NC(=O)Nc2ccc3c(c2)C(=O)N([C@H](C)CO)C[C@@H](C)[C@@H](CN(C)Cc2ccc(C(F)(F)F)cc2)OCCCC[C@H](C)O3)cc1,14[16.7 µM],73*,-1,-7,-27,5
CCNC(=O)C[C@H]1CC[C@@H]2[C@@H](COc3ccc(NC(=O)c4cc(C)on4)cc3C(=O)N2C)O1,-1[16.7 µM],-16,0,2,3,4
COc1cccc(-c2cnc3c(c2)C(=O)N([C@@H](C)CO)C[C@H](C)[C@@H](CN(C)C(=O)CN(C)C)O3)c1,-22[16.7 µM],/,-2,/,-6,-10
Cc1ccc(OCC(=O)NNC(=O)C(C)Sc2ncnc3sc(C)c(C)c23)cc1 (stereo unspecified),-19,32,/,-2,8,/
C[C@H]1CN([C@@H](C)CO)C(=O)c2cc(NS(=O)(=O)c3ccccc3)ccc2O[C@@H]1CN(C)Cc1ccc(Oc2ccccc2)cc1,27[16.7 µM],92*,-1,/,-1,-16
Cc1ccc(S(=O)(=O)N(C)c2cc(S(=O)(=O)N3CCOCC3)c(C)cc2C)cc1,16,7,-1,-5,-5,1
SMILES,HIV Env fusion,PAX8 reporter,F508del corr,FN deposit inh,PGC1a acetyl inh,EWS-Fli inh
CC(=O)N(C)C[C@@H]1Oc2ccc(NC(=O)NC(C)C)cc2CC(=O)N(C)C[C@H]1C,/,/,/,-7,/,/
C[C@@H]1CCCCO[C@@H](CN(C)C(=O)Nc2ccc(C(F)(F)F)cc2)[C@@H](C)CN([C@H](C)CO)C(=O)c2cc(NS(=O)(=O)c3ccc(F)cc3)ccc2O1,/,66*,2,8,6,/
O=C(Cc1nnc(NC(=O)c2ccccc2)s1)N/N=C/c1ccco1,/,132*,-1,10,-1,-35
CN(C)c1ccc2c(c1)[C@@H]1C[C@@H](CC(=O)NCc3ccc(Oc4ccccc4)cc3)O[C@@H](CO)[C@@H]1O2,-212[16.7 µM],86*,6,-53,0,51*
C[C@@H]1CN([C@H](C)CO)C(=O)c2cccc(NS(C)(=O)=O)c2O[C@@H]1CN(C)Cc1ccc(Cl)c(Cl)c1,-24[16.7 µM],2,0,/,-6,/
COc1ccc(NC(=O)Nc2ccc3c(c2)C(=O)N([C@@H](C)CO)C[C@H](C)[C@@H](CN(C)C(=O)CCC(F)(F)F)OCCCC[C@H](C)O3)cc1,23[16.7 µM],-7,-3,/,-2,-6
CC(C)c1cn(CC[C@@H]2CC[C@H](NC(=O)C3CCOCC3)[C@@H](CO)O2)nn1,/,-24,3,/,-7,/
Cc1cccc(NC(=S)N/N=C/c2ccc([N+](=O)[O-])s2)c1,105*,/,/,3,-26,/
C[C@H]1CN([C@@H](C)CO)C(=O)Cc2cc(NS(=O)(=O)c3ccccc3)ccc2O[C@@H]1CN(C)Cc1ccncc1,/,15,0,-5,-3,-3
COc1ccc(C(C)(O)c2nc(-c3ccncc3)cs2)cc1 (stereo unspecified),16,29,1,-3,-44,59*
COc1ccccc1-c1nc(SCC(=O)Nc2ccccc2)n[nH]1,-2,9,0,3,/,11
COC(=O)[C@H]1[C@H](CO)[C@H]2Cn3c(ccc(C4=CCCC4)c3=O)[C@H]2N1CC1CCOCC1,/,/,/,/,/,-1
CCOC(=O)C1=C(C)NC(SC)=C(C#N)C1CC(C)C (stereo unspecified),-40,23,?,21,-5,54*
COc1ccc(S(=O)(=O)Nc2ccc3c(c2)C(=O)N([C@@H](C)CO)C[C@H](C)[C@@H](CN(C)Cc2ccc(Cl)c(Cl)c2)OCCCC[C@@H](C)O3)cc1,?,71*,7,/,11,49
O=C(NCc1ccccc1)[C@@]1(Cc2ccccc2)N=C(c2ccc(OCCCO)cc2)O[C@H]1c1ccccc1,22[16.7 µM],/,-2,/,-45,21
COc1ccc(/C=C2\CN(Cc3ccccc3)C/C(=C\c3ccc(OC)cc3OC)C2=O)c(OC)c1,10,93*,/,1,28,/
